MITF TRPM1 HTS: increases MITF-driven TRPM1 promoter luciferase signal | 300,000 tested, 0.75% active | SK-MEL-5 TRPM1-promoter luciferase, 24 h; % of positive control, neutral wells = 0 | AID 588334 | activation, % at 12.5 µM;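 active means mean activation of at least 80% with every replicate also reaching 80%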;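 further: 0% = neutral control wells and 100% = parthenolide positive control wells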
Wnt bcat act: activates Wnt/beta-catenin signaling in a reporter cell assay | activator, plate reader | activation, % at 9.35 µM | 300,000 tested, 1.2% active | AID 743398; in the data active means activation above about 30%, passing the limit was not always enough;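 further: 0% = neutral control wells and 100% = positive control wells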
esBAF inh: SWI/SNF esBAF complex inhibition. 350,000 tested, 2% active. mouse ES cells, Bmi1-luciferase knock-in reporter, 24 h; 100% = twice the neutral-well signal. reporter increase, % at 12.5 µM. AID 602393; in the data active means activation above about 40%;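 further: 0% = median of the plate's neutral control wells and 100% = double that signal; a rise in the Bmi1 reporter signal indicates esBAF inhibition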
HIV Env fusion: inhibitors of HIV Env-mediated cell fusion; HeLa-JRFL Env/CEM21 cell fusion, luciferase; AID 651610; 360,000 tested, 1.1% active; inhibition, % at 12.3 µM;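 active means mean replicate inhibition score of at least 50 and every replicate individually at or above 50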;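 further: 0% = plate neutral controls and 100% = maraviroc near 300 nM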
ERAP1 inh: blocks human ERAP1 aminopeptidase activity | Q9NZ08 | recombinant ERAP1, Leu-AMC fluorescence, 60 min | inhibition, % at 10.7 µM | 340,000 tested, 0.15% active | AID 652197;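 active means mean replicate inhibition of at least 30%, or all replicates individually reaching that 30% level; inactive means mean below 30% and not every replicate reaching it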;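 further: 0% = neutral control wells and 100% = L-leucinethiol positive control wells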
Target sequence (Q9NZ08 whole entry, looked up): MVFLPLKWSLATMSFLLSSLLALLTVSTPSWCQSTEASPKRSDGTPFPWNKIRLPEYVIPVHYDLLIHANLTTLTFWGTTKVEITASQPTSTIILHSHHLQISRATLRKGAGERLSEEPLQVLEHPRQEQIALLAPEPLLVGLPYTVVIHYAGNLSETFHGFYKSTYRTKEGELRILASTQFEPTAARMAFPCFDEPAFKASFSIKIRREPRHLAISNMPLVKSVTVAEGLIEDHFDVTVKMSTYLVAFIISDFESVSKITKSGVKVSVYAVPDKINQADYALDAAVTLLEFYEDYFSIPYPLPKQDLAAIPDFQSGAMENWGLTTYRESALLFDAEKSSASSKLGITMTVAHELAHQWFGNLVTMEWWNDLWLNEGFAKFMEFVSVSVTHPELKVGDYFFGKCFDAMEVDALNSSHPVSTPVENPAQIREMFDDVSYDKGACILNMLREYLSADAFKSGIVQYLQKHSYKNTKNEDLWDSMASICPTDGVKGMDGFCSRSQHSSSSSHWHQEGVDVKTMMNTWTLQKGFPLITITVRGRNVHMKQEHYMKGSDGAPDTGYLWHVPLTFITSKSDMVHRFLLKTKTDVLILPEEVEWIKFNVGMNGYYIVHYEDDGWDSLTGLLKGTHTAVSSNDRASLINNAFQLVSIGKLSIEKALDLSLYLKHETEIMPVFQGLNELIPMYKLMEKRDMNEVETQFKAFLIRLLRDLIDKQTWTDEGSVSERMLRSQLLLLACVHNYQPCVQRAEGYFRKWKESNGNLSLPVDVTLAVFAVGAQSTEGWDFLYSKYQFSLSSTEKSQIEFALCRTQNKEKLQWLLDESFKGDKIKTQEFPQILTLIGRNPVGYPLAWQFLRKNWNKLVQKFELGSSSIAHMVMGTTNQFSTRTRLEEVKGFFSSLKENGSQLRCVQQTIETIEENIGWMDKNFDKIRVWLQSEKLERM
Cneo AK release: Cryptococcus neoformans lysis via adenylate kinase release; C. neoformans lysis, adenylate kinase release luminescence, 4 h; normalised: neutral wells 0, clomiphene wells 100; lysis activity, % at 15 µM; 360,000 tested, 0.2% active; AID 651654;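 active means mean lysis activity across replicates of at least 80%, whatever share of replicates individually reach that level; inactive means mean lysis activity below 80%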
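Assay system: log-phase C. neoformans yeast / Quantity: yeast cell density of 5 × 10^6 cells/mL / Medium: fresh YPD growth medium / Compound: single dose / Timing: static 4 h at 37 °C with compound, 1 h detection / Measured by: adenylate kinase release luminescence / Read-out: lysis from increased AK signal / Benchmarks: Clomiphene as positive lysis control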
* marks the source's active call; other numbers are inactive results; ? = inconclusive; · = no result shown; ! = a repeat was not active; [ ] = another dose, or the depositor's remark. Only some compounds are listed: those with a hit (about 3.5% of all), similar ones and a draw of the others.

SMILES | MITF TRPM1 HTS | Wnt bcat act | esBAF inh | HIV Env fusion | ERAP1 inh | Cneo AK release
COc1ccc(Cc2nc3ccc(C(=O)N(C)Cc4cc(C)[nH]n4)cc3o2)cc1OC | 5 | 1 | 2 | -10 | 4 | ·
O=C(c1ccc(Cl)c([N+](=O)[O-])c1)N1CCN(c2ccccn2)CC1 | -4 | 8 | · | 6 | 2 | ·
CSc1ncccc1C(=O)OCc1ccccc1 | 78 | · | ? | · | · | -4
O=C(Nc1ccc2c(c1)nc1n2CCOC1)C1CCCCC1 | · | · | 53* | -113 | · | -1
CNC(=O)c1cc2cccc(OC)c2oc1=O | -7 | · | -7 | · | · | 0
COc1cccc(Cl)c1NC(=O)N1CCc2c([nH]c3ccccc23)C1C(F)(F)F (stereo unspecified) | 17 | -1 | · | 83* | · | ·
O=C(C[C@H]1C[C@H]2c3cc(NS(=O)(=O)c4ccccc4)ccc3O[C@H]2[C@@H](CO)O1)NC1CCCC1 | · | · | 12 | · | 1 | 16
O=C(c1ccccc1)c1cnc(Nc2ccc(Cl)c(Cl)c2)s1 | · | · | -1 | -83 | · | 2
Cc1ncc(CO)c(/C=N/NC(=O)c2ccccc2Br)c1O | -7 | -11 | · | -12 | 54* | ·
CN1c2ccc(Br)cc2[C@@H]2[C@@H](CCN2C(=O)Cc2cccnc2)[C@@H]1CO | · | · | -13 | · | -3 | 90*
C[C@@H]1CN([C@@H](C)CO)C(=O)Cc2cc(NS(=O)(=O)c3cn(C)cn3)ccc2O[C@H]1CN(C)Cc1ccc(C(=O)O)cc1 | · | · | 3 | -24[16.7 µM] | -1 | -3
COc1ccc(Nc2nc(-c3ccccc3)nc3ccccc23)c(OC)c1 | -14 | -1 | -2 | 1 | 13 | 4
O=C(N/N=C/c1cccc(F)c1)c1csc2c1CCCC2 | 142* | · | 50* | · | · | -3
CC(=O)c1cccc(NC(=O)c2cc(-c3ccco3)on2)c1 | 30 | 1 | 23 | 22 | 1 | -5
CC(C)NC(=O)N(C)C[C@@H]1OCCCC[C@H](C)Oc2ccc(NC(=O)Nc3ccc(C(F)(F)F)cc3)cc2C(=O)N([C@@H](C)CO)C[C@H]1C | · | · | 2 | ? | -1 | -2
COCC#Cc1ccc2c(c1)O[C@H](CN(C)S(=O)(=O)c1ccc(F)cc1)[C@@H](C)CN([C@@H](C)CO)S2(=O)=O | · | · | -2 | -7[16.7 µM] | 0 | 52
CC(C)(C)c1csc(NC(=O)C2COc3ccccc3O2)n1 (stereo unspecified) | 66 | 0 | 55* | -39 | -4 | -2
COc1cc(/C=C(\C#N)C(=O)Nc2cccc(C(=O)O)c2)ccc1OCc1ccc(C)cc1 | 91* | 25 | · | -61 | 2 | -2
CCOc1cc(C2C(C(=O)N3CCCCC3)=C(C)NC3=C2C(=O)CC(C)(C)C3)ccc1O (stereo unspecified) | -5 | 54* | 0 | -140 | · | 8
Cc1ccc(-n2nc3c(c2NC(=O)c2ccco2)CS(=O)C3)cc1 (stereo unspecified) | -4 | 2 | 1 | 88* | 0 | 2
COc1ccccc1C(CNc1ncccc1[N+](=O)[O-])N(C)C (stereo unspecified) | -9 | 0 | 3 | -8 | -3 | -3
c1ccc2c(c1)CCN(c1ncnc3c1[nH]c1ccccc13)C2 | -53 | · | -28 | 87* | · | -4
CN(C(=O)/C=C/c1ccc2c(c1)OCO2)c1ccccc1 | 11 | 14 | 53* | -6 | 0 | -4
COc1ccc(CCNc2ccc(N3C(=O)CC(C)C3=O)cc2[N+](=O)[O-])cc1OC (stereo unspecified) | -15 | 0 | 1 | 68* | 2 | 14
CO[C@@H]1CN(C)C(=O)c2cc(NC(=O)NC(C)C)ccc2OC[C@H](C)N(C(=O)CC2CC2)C[C@H]1C | · | · | -1 | 7[16.7 µM] | 1 | 1
SMILES | MITF TRPM1 HTS | Wnt bcat act | esBAF inh | HIV Env fusion | ERAP1 inh | Cneo AK release
COc1cc2oc(=O)cc(-c3ccc(-c4ccc(CO)cc4)cc3)c2c(OC)c1OC | 16 | -1 | -6 | 118* | · | 1
O=C(N[C@@H]1CC[C@@H](CCNC(=O)C2CCCC2)O[C@@H]1CO)c1ccncc1 | · | · | 0 | 0[16.7 µM] | 0 | 4
CC(C)Oc1ccc(C(=O)OCC(=O)c2ccc[nH]2)cc1 | 89* | 45* | 65* | · | 1 | -2
C[C@@H]1CCCCO[C@H](CN(C)Cc2ccncc2)[C@H](C)CN([C@@H](C)CO)C(=O)c2cc(N(C)C)ccc2O1 | · | · | -2 | 3[16.7 µM] | 0 | 2
Cc1ccc(OCC(=O)Nc2sc3c(c2C#N)CCC3)cc1C | · | 1 | ? | -59 | · | 0
COc1ccc(Nc2nc(N)c3ccccc3n2)c(OC)c1 | 89* | 22 | -10 | -62 | -7 | -6
COc1cc2ccc(=O)oc2cc1OCC(O)C(C)(C)O (stereo unspecified) | -4 | -1 | 5 | · | 5 | 2
O=C(C[C@H]1CC[C@@H](NC(=O)C2CC2)[C@H](CO)O1)NCCCN1CCOCC1 | · | · | -2 | -8[16.7 µM] | 0 | 12
CCOc1ccc(NC(=S)Nc2ccc(OCc3ccccc3)cc2)cc1 | 9 | 20 | · | 10 | · | 7
COC(=O)c1ccc(/C=N/N2CCN(Cc3ccc(Cl)cc3)CC2)cc1 | · | 51* | · | 5 | · | 0
C[C@H]1CN([C@@H](C)CO)C(=O)c2cc(NC(=O)c3ccncc3)ccc2O[C@@H]1CN(C)S(=O)(=O)c1ccc(Cl)cc1 | · | · | -1 | · | 1 | -2
COc1ccc(CN(C)C[C@H]2OCCCC[C@H](C)Oc3ccc(NS(=O)(=O)c4ccc(C)cc4)cc3C(=O)N([C@@H](C)CO)C[C@@H]2C)cc1 | · | · | -19 | -9[16.7 µM] | -2 | 24
O=C(O)c1ccc(-c2noc(-c3cccc(F)c3)n2)cc1 | 53 | 45* | 1 | -37 | -3 | 0
OC(c1ccc(Cl)cc1)c1ncc(-c2ccccc2F)[nH]1 (stereo unspecified) | · | 1 | 51* | 31 | 2 | 0
Cc1ccc(C(=O)Nc2ccccc2C(=O)NC(C(=O)O)C(C)C)cc1 (stereo unspecified) | 25 | 5 | 31*! | -56 | · | -7
CCCC#Cc1ccc([C@@H]2[C@H](CO)N3CCCCN(C(=O)NC4CCCC4)C[C@@H]23)cc1 | · | · | -3 | · | -1 | -5
CCN1C(=O)[C@@H]2[C@@H]3CN(S(=O)(=O)c4ccc(C)cc4)[C@@H](c4cccc5ccccc45)[C@@H]3C(=O)C[C@@H]2C1=O | · | 2 | -1 | -27 | 0 | 4
Cc1ccc(NC(=O)[C@@H]2CCCN2S(=O)(=O)c2ccccc2C(F)(F)F)cc1S(=O)(=O)N1CCOCC1 | -3 | · | · | 57* | · | ·
Cc1cccc(-c2cc3nc4c(c(N5CCCC(O)C5)n3n2)CCC4)c1 (stereo unspecified) | 8 | 3 | 8 | -144 | · | -2
CCS(=O)(=O)c1ccc2oc(Nc3ccccc3Br)nc2c1 | 100* | 36* | · | -72 | 7 | 0
C[n+]1c2n(c3ccccc31)N=C(c1ccc(-c3ccccc3)cc1)CS2 | -80 | 6 | · | 66* | 0 | ·
O=C(O)c1ccc(/C=N/NC(=O)c2ccc(F)cc2)cc1 | 1 | -1 | · | -6 | -2 | -4
Cc1ccc2c(c1)c1c3n2CCN(CCC#N)C3CCC1 (stereo unspecified) | · | 7 | 7 | 72* | -1 | -6
